In ChEMBL document CHEMBL2163266, “3,3'-Disubstituted bipolar biphenyls as inhibitors of nuclear receptor coactivator binding” (Bioorg Med Chem Lett, 2012):
Active and inactive are the calls of the source. The rule behind the calls is not given here.

How the values were obtained:
MCF7 [1] = assay: Effect on E2-induced IDH3A expression in human MCF7 cells at 20 uM incubated for 2 hrs measured after 14 hrs by qPCR analysis; type: functional, cell-based
Method in brief: (§1)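 MCF-7 (ER+) cells pretreated 2 h with 20 µM compound, then exposed to vehicle or estradiol for 14 h before target gene expression was measured.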

[2] = target: T1, Estrogen receptor (Homo sapiens) (UniProt P03372); assay: Agonist activity at ERalpha in human MCF7 cells assessed as increase in PS2 expression at 20 uM incubated for 2 hrs measured after 14 hrs by qPCR analysis relative to E2; type: functional, cell-based; method in brief: as §1
T1 sequence (whole entry): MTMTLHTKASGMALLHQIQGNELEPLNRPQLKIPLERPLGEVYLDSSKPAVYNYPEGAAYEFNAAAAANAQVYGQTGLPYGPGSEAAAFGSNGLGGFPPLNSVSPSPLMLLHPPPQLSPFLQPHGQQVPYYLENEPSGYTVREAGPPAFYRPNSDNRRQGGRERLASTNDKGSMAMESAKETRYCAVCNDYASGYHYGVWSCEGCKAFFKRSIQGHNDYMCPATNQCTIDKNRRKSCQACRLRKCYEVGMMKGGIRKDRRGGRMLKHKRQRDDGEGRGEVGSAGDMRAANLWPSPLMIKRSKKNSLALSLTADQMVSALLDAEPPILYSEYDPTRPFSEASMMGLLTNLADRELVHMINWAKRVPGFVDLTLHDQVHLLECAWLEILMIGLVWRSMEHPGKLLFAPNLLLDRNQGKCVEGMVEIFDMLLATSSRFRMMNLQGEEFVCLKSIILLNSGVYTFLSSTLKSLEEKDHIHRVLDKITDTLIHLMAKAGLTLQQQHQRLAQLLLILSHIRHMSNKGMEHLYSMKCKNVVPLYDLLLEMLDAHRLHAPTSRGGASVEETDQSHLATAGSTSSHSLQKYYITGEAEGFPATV

[3] = target: T1, Estrogen receptor (Homo sapiens); assay: Antagonist activity at ERalpha in human MCF7 cells assessed as reduction in E2-induced PR expression at 20 uM incubated for 2 hrs prior to E2-induction measured after 14 hrs by qPCR analysis; type: functional, cell-based; set-up: scale not given: the % may be the effect or the level left; method in brief: as §1
[4] = target: T1, Estrogen receptor (Homo sapiens); assay: Agonist activity at ERalpha in human MCF7 cells assessed as increase in PR expression at 20 uM incubated for 2 hrs measured after 14 hrs by qPCR analysis relative to E2; type: functional, cell-based; method in brief: as §1
[5] = target: T1, Estrogen receptor (Homo sapiens); assay: Binding affinity to ERalpha co-activator binding domain by TR-FRET assay
MCF7 [6] = assay: Effect on IDH3A expression in human MCF7 cells at 20 uM incubated for 2 hrs measured after 14 hrs by qPCR analysis relative to E2; type: functional, cell-based; method in brief: as §1
[7] = target: T1, Estrogen receptor (Homo sapiens); assay: Antagonist activity at ERalpha co-activator binding domain in human Hec1 cells assessed as inhibition of co-activator binding by reporter gene assay; type: cell-based
[8] = target: T1, Estrogen receptor (Homo sapiens); assay: Antagonist activity at ERalpha co-activator binding domain expressed in human HepG2 cells assessed as inhibition of E2-induced […] LXXLL2 binding measured as decrease in […] activity at 20 to 50 uM after 40 hrs by luciferase reporter gene assay; type: cell-based
Method in brief: (§2)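 HepG2 cells co-transfected with VP16-ERα, pM-GRIP1-LXXLL2, the 5xGal4-Luc3 reporter and a pCMV-β-gal normalization control. Serial twofold dilutions given with or without 1 nM estradiol, 40 h, then reporter read. Scored as >50% increase or decrease in reporter activity within concentration bands (<20, 20–50, >50 µM); <20% change scored 0.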

[9] = target: T1, Estrogen receptor (Homo sapiens); assay: Agonist activity at ERalpha in human MCF7 cells assessed as increase in SDF1 expression at 20 uM incubated for 2 hrs measured after 14 hrs by qPCR analysis relative to E2; type: functional, cell-based; method in brief: as §1
[10] = target: T1, Estrogen receptor (Homo sapiens); assay: Antagonist activity at ERalpha in human MCF7 cells assessed as reduction in E2-induced SDF1 expression at 20 uM incubated for 2 hrs prior to E2-induction measured after 14 hrs by qPCR analysis; type: functional, cell-based; set-up: scale not given: the % may be the effect or the level left; method in brief: as §1
[11] = target: T1, Estrogen receptor (Homo sapiens); assay: Antagonist activity at ERalpha in human MCF7 cells assessed as reduction in E2-induced PS2 expression at 20 uM incubated for 2 hrs prior to E2-induction measured after 14 hrs by qPCR analysis; type: functional, cell-based; set-up: scale not given: the % may be the effect or the level left; method in brief: as §1
CV-1 = assay: Cytotoxicity against african green monkey CV1 cells at >50 uM; type: cell-based; details: chlorocebus aethiops
[12] = target: T1, Estrogen receptor (Homo sapiens); assay: Antagonist activity at ERalpha co-activator binding domain expressed in human HepG2 cells assessed as inhibition of E2-induced […] LXXLL2 binding measured as decrease in […] activity after 40 hrs by luciferase reporter gene assay; type: cell-based; set-up: concentration or dose not given beside the values; method in brief: as §2
[13] = target: T1, Estrogen receptor (Homo sapiens); assay: Agonist activity at ERalpha co-activator binding domain expressed in human HepG2 cells assessed as […] LXXLL2 binding measured as […] activity at <20 uM; type: cell-based; method in brief: as §2
[14] = target: T1, Estrogen receptor (Homo sapiens); assay: Activity at ERalpha in human MCF7 cells assessed as increase in E2-induced PS2 expression at 20 uM incubated for 2 hrs prior to E2-induction measured after 14 hrs by qPCR analysis; type: cell-based; method in brief: as §1
[15] = target: T1, Estrogen receptor (Homo sapiens); assay: Activity at ERalpha in human MCF7 cells assessed as increase in E2-induced PR expression at 20 uM incubated for 2 hrs prior to E2-induction measured after 14 hrs by qPCR analysis; type: cell-based; method in brief: as §1
HepG2 = assay: Cytotoxicity against human HepG2 cells expressing ERalpha co-activator binding domain at >50 uM; type: cell-based

Question: How did the Activity (MCF7 [1]) turn out when `CN(C)CCOc1ccc(-c2ccc(OCC(=O)O)c(Cc3ccccc3)c2)cc1Cc1ccccc1` was run?
Answer: Its Activity is “inactive”.

Question: And the Activity [2]?
Answer: The Activity was “inactive”.

Question: What about the Activity [3] of the same compound?
Answer: Its Activity is over 20%.

Question: What about the Activity [4] of the same compound?
Answer: Its Activity is “inactive”.

Question: What about the Activity [5] of the same compound?
Answer: The Activity was “Active”.

Question: And the Activity (MCF7 [6])?
Answer: Its Activity is “inactive”.

Question: What about the inhibition [7] of the same compound?
Answer: Its inhibition is “Active”.

Question: What about the inhibition [8] of the same compound?
Answer: The inhibition was over 50%.

Question: And the Activity [9]?
Answer: The Activity was “inactive”.

Question: What about the Activity [10] of the same compound?
Answer: The Activity was over 20%.

Question: And the Activity [11]?
Answer: The Activity was “inactive”.

Question: How did the Activity (CV-1) turn out when `CCOC(=O)COc1ccc(-c2ccc(OCCN(C)C)c(Cc3ccccc3)c2)cc1Cc1ccccc1` was run?
Answer: Its Activity is “Toxic”.

Question: How did the Activity [12] turn out when `CC(C)c1cc(-c2ccc(OCC(=O)O)c(C(C)C)c2)ccc1OCCN(C)C` was run?
Answer: Its Activity is under 20%.

Question: What about the Activity (MCF7 [1]) of the same compound?
Answer: The Activity was “inactive”.

Question: And the Activity [2]?
Answer: The Activity was “inactive”.

Question: And the Activity [3]?
Answer: Its Activity is over 20%.

Question: What about the Activity [4] of the same compound?
Answer: Its Activity is “inactive”.

Question: And the Activity [5]?
Answer: The Activity was “Active”.

Question: What about the Activity (MCF7 [6]) of the same compound?
Answer: The Activity was “inactive”.

Question: And the inhibition [7]?
Answer: Its inhibition is “Active”.

Question: And the Activity [9]?
Answer: Its Activity is “inactive”.

Question: And the Activity [10]?
Answer: The Activity was over 20%.

Question: What about the Activity [11] of the same compound?
Answer: Its Activity is “inactive”.

Question: Which results are given for `CCOC(=O)COc1ccc(-c2ccc(O)c(C(C)(C)C)c2)cc1C(C)(C)C`?
Answer: Activity [12]: < 20%; Activity [13]: > 50%

Question: Which Activity (MCF7 [1]) does the source give for `CN(C)CCOc1ccc(-c2ccc(OCC(=O)O)c(C(C)(C)C)c2)cc1C(C)(C)C` here?
Answer: The Activity was “inactive”.

Question: And the Activity [2]?
Answer: The Activity was over 20%.

Question: What about the Activity [14] of the same compound?
Answer: The Activity was over 20%.

Question: And the Activity [4]?
Answer: Its Activity is over 20%.

Question: And the Activity [5]?
Answer: Its Activity is “Active”.

Question: What about the Activity (MCF7 [6]) of the same compound?
Answer: The Activity was “inactive”.

Question: And the Activity [15]?
Answer: The Activity was over 20%.

Question: What about the inhibition [7] of the same compound?
Answer: The inhibition was “Active”.

Question: What about the Activity [9] of the same compound?
Answer: Its Activity is over 20%.

Question: What about the Activity [10] of the same compound?
Answer: Its Activity is over 20%.

Question: How did the Activity [12] turn out when `CN(C)CCOc1ccc(-c2ccc(OCC(=O)O)cc2)cc1` was run?
Answer: The Activity was under 20%.

Question: And the Activity (MCF7 [1])?
Answer: The Activity was “inactive”.

Question: And the Activity [2]?
Answer: Its Activity is over 20%.

Question: And the Activity [3]?
Answer: Its Activity is over 20%.

Question: What about the Activity [4] of the same compound?
Answer: Its Activity is over 20%.

Question: And the Activity [5]?
Answer: The Activity was “Active”.

Question: What about the Activity (MCF7 [6]) of the same compound?
Answer: Its Activity is “inactive”.

Question: What about the inhibition [7] of the same compound?
Answer: Its inhibition is “Active”.

Question: What about the Activity [9] of the same compound?
Answer: The Activity was over 20%.

Question: What about the Activity [10] of the same compound?
Answer: The Activity was over 20%.

Question: And the Activity [11]?
Answer: Its Activity is “inactive”.

Question: What does the source list for `CCOC(=O)COc1ccc(-c2ccc(OCCN(C)C)cc2)cc1`?
Answer: Activity [12]: < 20%; Activity [13]: > 50%

Question: What does the source list for `CCOC(=O)COc1ccc(-c2ccc(OCCN(C)C)c(C(C)(C)C)c2)cc1C(C)(C)C`?
Answer: Activity [12]: < 20%; Activity (CV-1): Toxic

Question: Which Activity (HepG2) does the source give for `CCOC(=O)COc1ccc(-c2ccc(OCCN(C)C)c(C(C)CC)c2)cc1C(C)CC` (stereo unspecified) here?
Answer: Its Activity is “Toxic”.

Question: What about the Activity (CV-1) of the same compound?
Answer: Its Activity is “Toxic”.

Question: And the Activity [13]?
Answer: Its Activity is over 50%.

Question: Which results are given for `CCOC(=O)COc1ccc(-c2ccc(O)c(C(C)CC)c2)cc1C(C)CC` (stereo unspecified)?
Answer: Activity (CV-1): Toxic; inhibition [8]: > 50%

Question: `CCOC(=O)COc1ccc(-c2ccc(O)cc2)cc1` was tested. Which Activity [12] did it give?
Answer: The Activity was under 20%.

Question: What about the Activity [13] of the same compound?
Answer: The Activity was over 50%.

Question: With `CCOC(=O)COc1ccc(-c2ccc(OCCN(C)C)c(C(C)C)c2)cc1C(C)C` as the compound, how does the Activity [12] read?
Answer: The Activity was under 20%.

Question: Which results are given for `CCOC(=O)COc1ccc(-c2ccc(O)c(C(C)C)c2)cc1C(C)C`?
Answer: Activity (CV-1): Toxic; inhibition [8]: > 50%

Question: `CCOC(=O)COc1ccc(-c2ccc(O)c(Cc3ccccc3)c2)cc1Cc1ccccc1` was tested. Which Activity [12] did it give?
Answer: The Activity was under 20%.

Question: `CCC(C)c1cc(-c2ccc(OCC(=O)O)c(C(C)CC)c2)ccc1OCCN(C)C` (stereo unspecified) was tested. Which Activity (MCF7 [1]) did it give?
Answer: The Activity was “inactive”.

Question: And the Activity [2]?
Answer: The Activity was “inactive”.

Question: And the Activity [3]?
Answer: The Activity was over 20%.

Question: And the Activity [4]?
Answer: The Activity was “inactive”.

Question: And the Activity [5]?
Answer: Its Activity is “Active”.

Question: What about the Activity (MCF7 [6]) of the same compound?
Answer: The Activity was “inactive”.

Question: And the inhibition [7]?
Answer: The inhibition was “Active”.

Question: And the Activity [9]?
Answer: The Activity was “inactive”.

Question: And the Activity [10]?
Answer: Its Activity is over 20%.

Question: And the Activity [11]?
Answer: Its Activity is over 20%.
